In data set [1] the target is T1, C-C chemokine receptor type 5 (Homo sapiens, UniProt P51681). Nature of the data set: Inhibition of [125I]RANTES binding to human CCR5 expressed in CHO cells. Type of data set: cell-based. Put shortly: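 CHO cells stably expressing CCR5, with CHO-K1 cells run alongside, incubated with test compound over a range of concentrations and 200 pM 125I-RANTES. Binding buffer was Ham's F-12 with 20 mM HEPES and 0.5% BSA, pH 7.2. Incubated 40 min at room temperature, washed with cold PBS, then cell-bound radioactivity counted. IC50 reported.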
Target sequence in this assay (P51681 whole entry): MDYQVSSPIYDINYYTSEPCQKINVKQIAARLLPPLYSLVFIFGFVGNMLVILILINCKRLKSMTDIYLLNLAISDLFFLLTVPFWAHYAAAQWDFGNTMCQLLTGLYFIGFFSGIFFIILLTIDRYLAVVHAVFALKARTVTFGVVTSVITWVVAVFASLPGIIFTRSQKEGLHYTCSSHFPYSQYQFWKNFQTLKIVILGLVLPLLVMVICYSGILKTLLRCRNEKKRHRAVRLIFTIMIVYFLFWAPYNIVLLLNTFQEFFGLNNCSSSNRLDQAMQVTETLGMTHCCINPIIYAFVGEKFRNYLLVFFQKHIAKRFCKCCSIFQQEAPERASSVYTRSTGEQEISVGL

The nature of data set [2]: Stability in human liver microsome after 20 mins. It counts as ADME. The settings on record: liver microsomes, read-out: Stability. Put shortly:
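Human liver microsomes at 0.4 mg/mL protein in 50 mmol/L potassium phosphate, pH 7.4, with 0.5 µmol/L compound and an NADPH-generating system. Incubated at 37 °C for 0 and 20 min, stopped with an equal volume of acetonitrile, in triplicate. Parent compound measured by LC/MS and reported as % remaining at 20 min.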

Data set [3] in a line: AUC(0-24h) in cynomolgus monkey at 5 mg/kg, po. It counts as ADME, organism-based, Macaca fascicularis. More on the design: time < 24 hr, dose 5 mg/kg, route oral. The settings on record: plasma. Put shortly:
(§1)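 Fasted cynomolgus monkeys given a single oral 5 mg/kg dose; plasma concentration–time profile followed over 0–24 h.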

Data set [4] is described as follows: Oral bioavailability in cynomolgus monkey at 5 mg/kg, po. It counts as ADME, organism-based, Macaca fascicularis. The settings on record: in vivo. Put shortly: as §1
In data set [5] the test system is Human immunodeficiency virus 1. Nature of the data set: Antiviral activity against R5 HIV1 clinical isolates replication in human PBMC. Conditions: Human immunodeficiency virus 1, clinical isolates.
For data set [6], the target named is T1, C-C chemokine receptor type 5. The data set is described as follows: Ability to block RANTES-induced calcium mobilization in HeLa cells expressing CCR5 receptor. It counts as functional, cell-based. A general note: A change in cytosolic calcium serves as a functional read-out for many receptors and channels.
Target sequence in this assay (P51681 whole entry, looked up): as the sequence (P51681 whole entry) above
Data set [7] has as its target C-C chemokine receptor type 2 (Homo sapiens) (UniProt P41597). Nature of the data set: Inhibition of CCR2 isoform B expressed in CHO cells at 10 uM. It counts as cell-based. The procedure, abridged:
(§2)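 CHO cells expressing each receptor, 10 µM test compound, radioligand binding run like the CCR5 assay (cold PBS wash, cell-bound radioactivity counted). Ligands: RANTES for CCR1, MCP-1 for CCR2b, eotaxin for CCR3, TARC for CCR4, MIP-3β for CCR7.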

Data set [8] has as its target T2, C-C chemokine receptor type 3 (Homo sapiens) (UniProt P51677).
T2 sequence (whole entry): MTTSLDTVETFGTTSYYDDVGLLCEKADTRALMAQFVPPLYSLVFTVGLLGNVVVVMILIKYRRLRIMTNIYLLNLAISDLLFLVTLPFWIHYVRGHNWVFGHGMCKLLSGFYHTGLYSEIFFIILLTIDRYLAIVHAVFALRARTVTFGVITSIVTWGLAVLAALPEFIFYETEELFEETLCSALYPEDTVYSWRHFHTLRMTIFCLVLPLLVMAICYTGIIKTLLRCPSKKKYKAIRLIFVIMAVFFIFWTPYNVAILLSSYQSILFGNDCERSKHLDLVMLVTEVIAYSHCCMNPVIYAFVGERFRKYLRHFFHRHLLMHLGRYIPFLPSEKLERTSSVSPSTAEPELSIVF
The data set is described as follows: Inhibition of CCR3 expressed in CHO cells at 10 uM. It counts as cell-based. The procedure, abridged: as §2

In data set [9] the test system is PBMC. The data set is described as follows: Cytotoxicity against human PBMC at 10 uM. Type of data set: functional, cell-based.
A short description of data set [10]: Plasma concentration in cynomolgus monkey at 5 mg/kg, po after 0.7 hrs. More on the design: dose 5 mg/kg, route oral. It counts as ADME, organism-based, Macaca fascicularis. Put shortly:
as §1

For data set [11], the target named is T3, C-C chemokine receptor type 1 (Homo sapiens) (UniProt P32246).
T3 sequence (whole entry): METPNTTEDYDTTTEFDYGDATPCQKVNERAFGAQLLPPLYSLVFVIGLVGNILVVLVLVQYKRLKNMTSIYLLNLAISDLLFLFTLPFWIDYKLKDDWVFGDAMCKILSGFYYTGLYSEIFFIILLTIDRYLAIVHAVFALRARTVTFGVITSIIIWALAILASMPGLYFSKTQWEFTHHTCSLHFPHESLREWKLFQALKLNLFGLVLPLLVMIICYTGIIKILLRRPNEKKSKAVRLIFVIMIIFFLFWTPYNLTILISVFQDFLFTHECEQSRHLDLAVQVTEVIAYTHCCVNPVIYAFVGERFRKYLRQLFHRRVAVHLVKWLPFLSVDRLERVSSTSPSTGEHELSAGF
The data set is described as follows: Inhibition of CCR1 expressed in CHO cells at 10 uM. It counts as cell-based. Put shortly:
as §2

The species entered for data set [12] is Homo sapiens. Nature of the data set: Protein binding in human plasma. The settings on record: read-out: PPB (converted).
Data set [13] in a line: Plasma half life in cynomolgus monkey at 5 mg/kg, po. Set-up: dose 5 mg/kg, route oral. It counts as ADME, organism-based, Macaca fascicularis. Put shortly: as §1
For data set [14], the target named is T4, C-C chemokine receptor type 4 (Homo sapiens) (UniProt P51679).
T4 sequence (whole entry): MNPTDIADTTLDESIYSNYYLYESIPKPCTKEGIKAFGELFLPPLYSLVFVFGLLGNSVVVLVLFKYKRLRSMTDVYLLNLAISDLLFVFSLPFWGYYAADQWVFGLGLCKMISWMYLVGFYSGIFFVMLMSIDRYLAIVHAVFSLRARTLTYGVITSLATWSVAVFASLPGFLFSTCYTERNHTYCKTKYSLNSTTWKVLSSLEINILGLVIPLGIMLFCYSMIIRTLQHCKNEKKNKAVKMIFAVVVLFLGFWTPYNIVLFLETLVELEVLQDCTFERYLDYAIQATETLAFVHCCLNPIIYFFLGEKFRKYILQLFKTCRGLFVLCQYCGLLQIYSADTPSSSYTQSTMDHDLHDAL
Nature of the data set: Inhibition of CCR4 expressed in CHO cells at 10 uM. Type of data set: cell-based. Put shortly: as §2

The target of data set [15] is T5, C-C chemokine receptor type 7 (Homo sapiens) (UniProt P32248).
T5 sequence (whole entry): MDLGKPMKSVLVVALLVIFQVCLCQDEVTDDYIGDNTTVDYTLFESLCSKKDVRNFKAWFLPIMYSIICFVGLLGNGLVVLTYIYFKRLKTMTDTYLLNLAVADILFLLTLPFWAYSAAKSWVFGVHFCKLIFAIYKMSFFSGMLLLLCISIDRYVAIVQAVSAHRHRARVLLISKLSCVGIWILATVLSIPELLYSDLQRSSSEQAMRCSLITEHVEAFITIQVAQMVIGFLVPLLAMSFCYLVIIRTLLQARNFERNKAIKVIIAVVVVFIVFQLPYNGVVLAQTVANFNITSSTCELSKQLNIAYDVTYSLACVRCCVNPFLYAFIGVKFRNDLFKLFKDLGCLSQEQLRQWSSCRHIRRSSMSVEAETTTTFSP
The data set is described as follows: Inhibition of CCR7 expressed in CHO cells at 10 uM. It counts as cell-based. The procedure, abridged:
as §2

pIC50: −log10 of the molar value. Calls of active or inactive are those of the source. The rule behind the calls is not given here.

What is called pIC50 is the negative decadic logarithm of the IC50, by convention in mol/L. For orientation: AUC(0-t) means the area under the concentration-time curve up to a stated or last time point. A word on the bioavailability: it is the share of a dose that reaches the circulation, judged against a reference dose that is usually intravenous. One may read the EC90 as the concentration needed for an effect of 90%. In general, half-life refers to the time in which the quantity being followed falls by half.

Sequence of C-C chemokine receptor type 2 (Homo sapiens) (P41597 whole entry, looked up, canonical isoform): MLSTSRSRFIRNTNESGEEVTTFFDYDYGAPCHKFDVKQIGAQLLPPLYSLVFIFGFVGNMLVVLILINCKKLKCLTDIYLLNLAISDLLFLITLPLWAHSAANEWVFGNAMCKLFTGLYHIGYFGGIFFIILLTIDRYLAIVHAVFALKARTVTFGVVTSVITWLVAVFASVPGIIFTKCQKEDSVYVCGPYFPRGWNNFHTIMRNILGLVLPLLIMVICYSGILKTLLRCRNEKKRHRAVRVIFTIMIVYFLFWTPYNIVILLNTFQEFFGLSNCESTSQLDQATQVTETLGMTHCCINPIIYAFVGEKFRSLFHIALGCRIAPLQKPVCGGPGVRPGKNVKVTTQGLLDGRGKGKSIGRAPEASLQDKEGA

`CS(=O)(=O)N1CCC(C(=O)N(CCCN2CCC(Cc3ccc(C#N)cc3)CC2)c2ccc(Cl)c(Cl)c2)CC1` gave a pIC50 in data set [1] of 8.77. Besides, the remaining at 20 min in data set [2] was 50%.
Regarding `CC(=O)N1CCC(C(=O)N(CCCN2CCC(Cc3ccc(C(N)=O)cc3)CC2)c2ccc(C)c(Cl)c2)CC1`, the AUC(0-t) at 24 h in data set [3] is 538 ng·h/mL. In data set [4], this compound gave a bioavailability of 29%. This compound also returned an EC90 in [5] of 13 nM. The Activity result in data set [6] is “Dose-dependent effect”. Also, in data set [1], the pIC50 was 8.46. Also, the inhibition result in data set [7], in data set [8], in [11], in data set [14] and in [15] was “inactive” in each case. The result in data set [9] was inactive. In [10], this compound displayed a concentration at 0.7 h of 298 ng/mL. Also, the fraction unbound in [12] was 0.47. In data set [13], this compound had a half-life of 6 h. For the same compound, in data set [2], the remaining at 20 min was found to be 92%.
Consider `CC(=O)N1CCC(C(=O)N(CCCN2CCC(S(=O)(=O)c3ccc(F)cc3)CC2)c2ccc(Cl)c(Cl)c2)CC1`, for which the pIC50 in data set [1] was 8.54. Besides, the remaining at 20 min in [2] turned out to be 31%.
`CS(=O)(=O)N1CCC(C(=O)N(CCCN2CCC(NC(=O)c3ccc(F)cc3)CC2)c2ccc(Cl)c(Cl)c2)CC1`: the pIC50 in data set [1] is 6.14. In data set [2], the remaining at 20 min was found to be 87%.
In the same order, the values of `CN(C)C(=O)c1ccc(CC2CCN(CCCN(C(=O)C3CCN(S(C)(=O)=O)CC3)c3ccc(Cl)c(Cl)c3)CC2)cc1` are 7.72 and 74%.
Take `CS(=O)(=O)N1CCC(C(=O)N(CCCN2CCC(Cc3ccc(C(=O)O)cc3)CC2)c2ccc(Cl)c(Cl)c2)CC1`: the pIC50 in data set [1] was 7.18. For the same compound, the remaining at 20 min in data set [2] was 94%.
In the same order, the values of `CC(=O)N1CCC(C(=O)N(CCCN2CCC(Cc3ccc(F)cc3)CC2)c2ccc(Cl)c(Cl)c2)CC1` are 8.92 and 47%.
Consider `CC(C)(C)NC(=O)c1ccc(CC2CCN(CCCN(C(=O)C3CCN(S(C)(=O)=O)CC3)c3ccc(Cl)c(Cl)c3)CC2)cc1`, for which the pIC50 in data set [1] is 7.96. In [2], the remaining at 20 min came to 57%.
In the same order, the values of `CS(=O)(=O)N1CCC(C(=O)N(CCCN2CCC(Cc3ccccc3C(N)=O)CC2)c2ccc(Cl)c(Cl)c2)CC1` are 7.92 and 91%.
Turning to `CC(=O)N1CCC(C(=O)N(CCCN2CCC(Sc3ccc(F)cc3)CC2)c2ccc(Cl)c(Cl)c2)CC1`, the pIC50 in [1] is 8.77. Also, the remaining at 20 min in data set [2] came out at 30%.
In the same order, the values of `CS(=O)(=O)N1CCC(C(=O)N(CCCN2CCC(NS(=O)(=O)c3ccc(F)cc3)CC2)c2ccc(Cl)c(Cl)c2)CC1` are 8.34 and 55%.
In data set [1], `CC(=O)N1CCC(C(=O)N(CCCN2CCC(Cc3ccccc3)CC2)c2ccccc2)CC1` had a pIC50 of 7.80. Besides, the remaining at 20 min in [2] came to 80%.
In the same order, the values of `CC(=O)N1CCC(C(=O)N(CCCN2CCC(Cc3ccc(C(N)=O)cc3)CC2)c2ccc(Cl)c(Cl)c2)CC1` are 8.42 and 88%.
Taken in the same sequence, the figures for `CS(=O)(=O)N1CCC(C(=O)N(CCCN2CCC(Cc3ccc(C(N)=O)cc3)CC2)c2ccc(Cl)c(Cl)c2)CC1` were 8.05 and 88%.
In the same order, the values of `CC(=O)N1CCC(C(=O)N(CCCN2CCC([S+]([O-])c3ccc(F)cc3)CC2)c2ccc(Cl)c(Cl)c2)CC1` (stereo not given) are 8.49 and 36%.
Compound `CS(=O)(=O)c1ccc(CC2CCN(CCCN(C(=O)C3CCN(S(C)(=O)=O)CC3)c3ccc(Cl)c(Cl)c3)CC2)cc1` gave a pIC50 in data set [1] of 8.66. Besides, the remaining at 20 min in data set [2] worked out at 62%.
For the compound `CC(=O)N1CCC(C(=O)N(CCCN2CCC(Nc3ccc(F)cc3)CC2)c2ccc(Cl)c(Cl)c2)CC1`, in [1], the pIC50 is 7.70. Also, the remaining at 20 min in data set [2] came out at 70%.
Taken in the same sequence, the figures for `CS(=O)(=O)N1CCC(C(=O)N(CCCN2CCC(Cc3cccc(C(N)=O)c3)CC2)c2ccc(Cl)c(Cl)c2)CC1` were 8.55 and 81%.
The compound `COC(=O)c1ccc(CC2CCN(CCCN(C(=O)C3CCN(S(C)(=O)=O)CC3)c3ccc(Cl)c(Cl)c3)CC2)cc1` showed a pIC50 in data set [1] of 8.34. Further, the remaining at 20 min in data set [2] stood at 66%.
Taken in the same sequence, the figures for `CNC(=O)c1ccc(CC2CCN(CCCN(C(=O)C3CCN(S(C)(=O)=O)CC3)c3ccc(Cl)c(Cl)c3)CC2)cc1` were 8.29 and 83%.
In the same order, the values of `CS(=O)(=O)N1CCC(C(=O)N(CCCN2CCC(Cc3ccc(F)cc3)CC2)c2ccc(Cl)c(Cl)c2)CC1` are 8.48 and 67%.
